Measurements reported in ChEMBL document CHEMBL3526018, “Metabolites of PPI-2458, a selective, irreversible inhibitor of methionine aminopeptidase-2: structure determination and in vivo activity” (Drug Metab Dispos, 2013).
Calls of active or inactive are those of the source. No cut-off for these calls is given here.

Columns and labels:
[1] = system: Liver; experiment: Metabolic stability in mouse liver microsomes assessed as retention time of ((3R,4S,5S,6R)-4-((2R,3R)-3-(((R)-3,3-dimethyloxiran-2-yl)methyl)-2-methyloxiran-2-yl)-5-methoxy-1-oxaspiro[2.5]octan-6-yl ((R)-1-amino-3-methyl-1-oxobutan-2-yl)carbamate) at 5 mM by LC/MS analysis; assay type: ADME; settings: 5000 µM
Method in brief: (§1)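 Liver microsomes (pooled male/female) in 100 mM KPO4 pH 7.4 with PPI-2458 (5 mM stock), pre-incubated 5 min at 37°C, then 10 mM NADPH added; 20 min at 37°C with shaking. Time-zero and no-NADPH controls. Quenched with CH3CN; supernatant dried and redissolved in water. Analysed by LC-MS, ESI+ full scan 300–800 amu, C18 column, 10→50% B gradient.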

[2] = system: CYP3A5 (Homo sapiens); experiment: Ratio of Vmax to Km for human recombinant CYP3A5 assessed as ((3R,4S,5S,6R)-4-((2R,3R)-3-(((R)-3,3-dimethyloxiran-2-yl)methyl)-2-methyloxiran-2-yl)-5-methoxy-1-oxaspiro[2.5]octan-6-yl ((R)-1-amino-3-methyl-1-oxobutan-2-yl)carbamate) formation; settings: recombinant enzyme
[3] = system: CYP3A4 (Homo sapiens); experiment: Ratio of Vmax to Km for human recombinant CYP3A4 assessed as ((3R,4S,5S,6R)-5-methoxy-4-((2R,3R)-2-methyl-3-(3-methylbut-2-en-1-yl)oxiran-2-yl)-1-oxaspiro[2.5]octan-6-yl ((R)-1-amino-3-hydroxy-3-methyl-1-oxobutan-2-yl)carbamate) formation; settings: recombinant enzyme
[4] = system: Liver microsome; experiment: Metabolic stability in dog liver microsomes assessed as retention time of ((3R,4S,5S,6R)-5-methoxy-4-((2R,3R)-2-methyl-3-(3-methylbut-2-en-1-yl)oxiran-2-yl)-1-oxaspiro[2.5]octan-6-yl ((R)-1-amino-3-hydroxy-3-methyl-1-oxobutan-2-yl)carbamate) at 5 mM by LC/MS analysis; assay type: ADME, Canis lupus familiaris; settings: 5000 µM
[5] = system: Rattus norvegicus; experiment: Inhibition of MetAP2 level in Sprague-Dawley rat whole blood assessed as free enzyme level at 0.3 mg/kg, iv by ELISA; assay type: functional, organism-based; parameters: dose 0.3 mg/kg
Method in brief: (§2)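 Male Sprague-Dawley rats (200-225 g, n=3 per group) were dosed once IV at 0.3 mg/kg or PO at 0.3 or 3.0 mg/kg, in 11% HPCD in water. Blood, liver, lung, thymus and pooled non-mesenteric lymph nodes were taken at ~24 h and lysed or homogenized with NP-40. Free MetAP2 was measured by ELISA and expressed as % of vehicle.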

[6] = system: Rattus norvegicus; experiment: Inhibition of MetAP2 level in Sprague-Dawley rat lymph nodes assessed as free enzyme level at 3 mg/kg, po by ELISA; assay type: functional, organism-based; parameters: dose 3 mg/kg; method in brief: as §2
[7] = target: T1, Cytochrome P450 3A4 (Homo sapiens, UniProt P08684); experiment: Inhibition of CYP3A4 activity in human liver microsomes assessed as dibenzo fluuorescene oxidation up to 40 uM; assay type: ADME
[8] = system: Liver microsome; experiment: Metabolic stability in human liver microsomes assessed as retention time of ((3R,4S,5S,6R)-4-((2R,3R)-3-((E)-4-hydroxy-3-methylbut-2-en-1-yl)-2-methyloxiran-2-yl)-5-methoxy-1-oxaspiro[2.5]octan-6-yl((R)-1-amino-3-methyl-1-oxobutan-2-yl)carbamate) at 5 mM by LC/MS analysis; assay type: ADME; settings: 5000 µM; method in brief: as §1
[9] = system: Liver microsome; experiment: Metabolic stability in dog liver microsomes assessed as retention time of ((3R,4S,5S,6R)-4-((2R,3R)-3-(((S)-3,3-dimethyloxiran-2-yl)methyl)-2-methyloxiran-2-yl)-5-methoxy-1-oxaspiro[2.5]octan-6-yl ((R)-1-amino-3-methyl-1-oxobutan-2-yl)carbamate) at 5 mM by LC/MS analysis; assay type: ADME, Canis lupus familiaris; settings: 5000 µM
[10] = system: CYP3A4 (Homo sapiens); experiment: Activity of human recombinant CYP3A4 assessed as ((3R,4S,5S,6R)-5-methoxy-4-((2R,3R)-2-methyl-3-(3-methylbut-2-en-1-yl)oxiran-2-yl)-1-oxaspiro[2.5]octan-6-yl ((R)-1-amino-3-hydroxy-3-methyl-1-oxobutan-2-yl)carbamate) formation; settings: recombinant enzyme
[11] = system: Liver; experiment: Metabolic stability in mouse liver microsomes assessed as retention time of ((3R,4S,5S,6R)-4-((2R,3R)-3-((E)-4-hydroxy-3-methylbut-2-en-1-yl)-2-methyloxiran-2-yl)-5-methoxy-1-oxaspiro[2.5]octan-6-yl((R)-1-amino-3-methyl-1-oxobutan-2-yl)carbamate) at 5 mM by LC/MS analysis; assay type: ADME; settings: 5000 µM; method in brief: as §1
[12] = system: Liver microsome; experiment: Metabolic stability in human liver microsomes assessed as retention time of ((3R,4S,5S,6R)-4-((2R,3R)-3-(((R)-3,3-dimethyloxiran-2-yl)methyl)-2-methyloxiran-2-yl)-5-methoxy-1-oxaspiro[2.5]octan-6-yl ((R)-1-amino-3-methyl-1-oxobutan-2-yl)carbamate) at 5 mM by LC/MS analysis; assay type: ADME; settings: 5000 µM
[13] = Tmax in non-Hodgkin lymphoma patient at 15 mg, po alternate days for 21 days; assay type: ADME, organism-based; settings: human, in vivo
Method in brief: (§3)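 Non-Hodgkin lymphoma patients given oral capsules every other day for 21 days. Plasma sampled predose and at 15, 30 min and 1, 2, 3, 4, 6, 8, 24, 48 h after the first dose. Protein precipitated, extract reconstituted, parent and metabolites quantified by validated LC-MS/MS. CL/F and Vss/F derived from the administered dose.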

[14] = Metabolic stability in monkey liver microsomes assessed as retention time of ((3R,4S,5S,6R)-4-((2R,3R)-3-((E)-4-hydroxy-3-methylbut-2-en-1-yl)-2-methyloxiran-2-yl)-5-methoxy-1-oxaspiro[2.5]octan-6-yl((R)-1-amino-3-methyl-1-oxobutan-2-yl)carbamate) at 5 mM by LC/MS analysis; assay type: ADME, Macaca mulatta; settings: rhesus monkey, 5000 µM; method in brief: as §1
[15] = Oral steady-state volume of distribution in non-Hodgkin lymphoma patient at 15 mg, po alternate days for 21 days; assay type: ADME, organism-based; settings: human, in vivo, read-out: Vss/F; method in brief: as §3
[16] = system: Rattus norvegicus; experiment: Inhibition of MetAP2 level in Sprague-Dawley rat whole blood assessed as free enzyme level at 3 mg/kg, po by ELISA; assay type: functional, organism-based; parameters: dose 3 mg/kg; method in brief: as §2
[17] = system: Rattus norvegicus; experiment: Inhibition of MetAP2 level in Sprague-Dawley rat thymus assessed as free enzyme level at 0.3 mg/kg, iv by ELISA; assay type: functional, organism-based; parameters: dose 0.3 mg/kg; method in brief: as §2
[18] = system: Rattus norvegicus; experiment: Inhibition of MetAP2 level in Sprague-Dawley rat lymph nodes assessed as free enzyme level at 0.3 mg/kg, iv by ELISA; assay type: functional, organism-based; parameters: dose 0.3 mg/kg; method in brief: as §2
[19] = target: T1, Cytochrome P450 3A4; experiment: Inhibition of CYP3A4 activity in human liver microsomes using nifedipine as a substrate by LC/MS analysis; assay type: ADME
[20] = system: CYP3A4 (Homo sapiens); experiment: Activity of human recombinant CYP3A4 assessed as ((3R,4S,5S,6R)-4-((2R,3R)-3-(((R)-3,3-dimethyloxiran-2-yl)methyl)-2-methyloxiran-2-yl)-5-methoxy-1-oxaspiro[2.5]octan-6-yl ((R)-1-amino-3-methyl-1-oxobutan-2-yl)carbamate) formation per pmol of enzyme
[21] = system: Rattus norvegicus; experiment: Inhibition of MetAP2 level in Sprague-Dawley rat thymus assessed as free enzyme level at 3 mg/kg, po by ELISA; assay type: functional, organism-based; parameters: dose 3 mg/kg; method in brief: as §2

T1 sequence (P08684 whole entry): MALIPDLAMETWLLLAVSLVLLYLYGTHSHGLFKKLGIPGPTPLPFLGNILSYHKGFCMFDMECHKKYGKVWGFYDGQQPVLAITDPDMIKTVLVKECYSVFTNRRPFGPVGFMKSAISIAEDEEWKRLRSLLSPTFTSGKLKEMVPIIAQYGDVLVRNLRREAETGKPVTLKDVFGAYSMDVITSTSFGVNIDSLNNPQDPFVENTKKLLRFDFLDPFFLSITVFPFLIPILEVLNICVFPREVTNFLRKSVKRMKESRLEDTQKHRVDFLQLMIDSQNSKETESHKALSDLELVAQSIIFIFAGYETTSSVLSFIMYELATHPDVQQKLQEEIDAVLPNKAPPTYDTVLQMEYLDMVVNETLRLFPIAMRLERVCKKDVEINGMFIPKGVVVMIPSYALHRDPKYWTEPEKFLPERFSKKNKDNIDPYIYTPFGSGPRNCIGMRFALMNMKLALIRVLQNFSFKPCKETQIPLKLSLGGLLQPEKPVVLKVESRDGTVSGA

Drug metabolism [1]: metabolite_detected | Vmax/Km [2]: 0.17 µL/min | Vmax/Km [3]: 0.019 µL/min | Drug metabolism [4]: metabolite_detected | inhibition (INH) [7]: Not Active | Drug metabolism [8]: metabolite_detected | Drug metabolism [9]: metabolite_detected | Km [10]: 27 µM | Drug metabolism [11]: metabolite_detected | Drug metabolism [12]: metabolite_detected | Tmax [13]: 36 min | Drug metabolism [14]: metabolite_detected | Vd/F [15]: 415 L | Ki [19]: 403 µM | Vmax [20]: 2.7 pmol/min
Structure (SMILES): CO[C@@H]1[C@H](OC(=O)N[C@@H](C(N)=O)C(C)C)CC[C@]2(CO2)[C@H]1[C@@]1(C)O[C@@H]1CC=C(C)C [PPI-2458]
inhibition [5]: Active | inhibition [6]: Active | inhibition [16]: Active | inhibition [17]: Active | inhibition [18]: Active | inhibition [21]: Active
